≈ marks a conversion by molar mass, not a printed value.
Assays:
Type in all cases: functional
Staphylococcus aureus [1] = experiment: Antibacterial activity tested against Staphylococcus aureus Methicillin-and Ciprofloxacin resistants; Range is 1-2 ug/mL
Enterobacter cloacae = experiment: Antibacterial activity tested against Enterobacter cloacae OMNFI 174
Staphylococcus aureus [2] = experiment: Antibacterial activity against Staphylococcus aureus MPR 5
Summary of the method: (§1)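 MICs (µg/mL) determined by conventional agar dilution against a panel of eight Gram-negative and five Gram-positive reference strains.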

Escherichia coli [3] = experiment: Antibacterial activity tested against Escherichia coli ATCC 8739; summary of the method: as §1
Escherichia coli [4] = experiment: Inhibitory activity against gyrase supercoiling activity from Escherichia coli
Summary of the method: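 Inhibition of DNA gyrase supercoiling activity, by a previously described protocol with slight modifications. IC50 derived by densitometric quantification of the supercoiled DNA peak in an agarose gel.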

[5] = test system: Staphylococcus epidermidis; experiment: Antibacterial activity tested against Staphylococcus epidermidis HCF Berset C; summary of the method: as §1
[6] = Geometric mean of antibacterial activity (Gram -ve bacteria) of the compound
Summary of the method: (§2)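 Geometric means calculated from agar-dilution MICs (µg/mL), taken separately across the five Gram-positive and the eight Gram-negative panel strains.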

Pseudomonas aeruginosa = experiment: Antibacterial activity tested against P. ae (Pseudomonas aeruginosa) ATCC 9027; summary of the method: as §1
[7] = test system: Staphylococcus epidermidis; experiment: Antibacterial activity tested against Staphylococcus epidermidis CPHL A2; summary of the method: as §1
Klebsiella pneumoniae = experiment: Antibacterial activity tested against Klebsiella pneumoniae (Klebsiella pneumoniae) ATCC 10031; summary of the method: as §1
Enterococcus faecalis [8] = experiment: Antibacterial activity tested against Enterococcus faecalis; Range is 0.13-0.25 ug/mL
Proteus vulgaris = experiment: Antibacterial activity tested against Proteus vulgaris CNUR 5; summary of the method: as §1
Streptococcus pneumoniae = experiment: Antibacterial activity tested against Streptococcus pneumoniae; Range is 1-2 ug/mL
Shigella = experiment: Antibacterial activity tested against Shigella enteritidis; summary of the method: as §1
Staphylococcus aureus [9] = experiment: Antibacterial activity tested against Staphylococcus aureus; Range is 0.016-0.13 ug/mL
Bacteria = experiment: Geometric mean of antibacterial activity (Gram +ve bacteria) of the compound; summary of the method: as §2
Enterococcus faecium = experiment: Antibacterial activity tested against Enterococcus faecium; Range is 0.13-2 ug/mL
Staphylococcus aureus [10] = experiment: Antibacterial activity against Staphylococcus aureus ATCC 6538; summary of the method: as §1
Escherichia coli [11] = experiment: Antibacterial activity tested against Escherichia coli ISF 432; summary of the method: as §1
Enterococcus faecalis [12] = experiment: Antibacterial activity tested against Streptococcus faecalis LEP Br; summary of the method: as §1
Providencia stuartii = experiment: Antibacterial activity tested against Providencia stuartii CNUR 5; summary of the method: as §1

MIC (Enterobacter cloacae) [µg/mL] | MIC (Staphylococcus aureus [2]) [µg/mL] | MIC (Escherichia coli [3]) [µg/mL] | IC50 (Escherichia coli [4]) [µg/mL] | MIC [5] [µg/mL] | MIC [7] [µg/mL] | MIC (Klebsiella pneumoniae) [µg/mL] | MIC (Proteus vulgaris) [µg/mL] | MIC (Shigella) [µg/mL] | MIC (Staphylococcus aureus [10]) [µg/mL] | MIC (Escherichia coli [11]) [µg/mL] | MIC (Enterococcus faecalis [12]) [µg/mL] | MIC (Providencia stuartii) [µg/mL] | Structure (SMILES) | Geometric mean [6] | MIC (Pseudomonas aeruginosa) [µg/mL] | Geometric mean (Bacteria) | also measured
64 (≈ 172 µM) | 1 (≈ 2.69 µM) | 32 (≈ 86.2 µM) | – | 8 (≈ 21.5 µM) | 8 (≈ 21.5 µM) | 64 (≈ 172 µM) | 64 (≈ 172 µM) | 64 (≈ 172 µM) | 32 (≈ 86.2 µM) | 4 (≈ 10.8 µM) | 32 (≈ 86.2 µM) | 64 (≈ 172 µM) | Cc1c(N2CCCCC2)c([N+](=O)[O-])cc2c(=O)c(C(=O)O)cn(C3CC3)c12 | 41.5 | 64 (≈ 172 µM) | 9.189 | –
4 (≈ 10.9 µM) | 0.03 (≈ 0.0816 µM) | 4 (≈ 10.9 µM) | – | 1 (≈ 2.72 µM) | 0.25 (≈ 0.68 µM) | 0.03 (≈ 0.0816 µM) | 64 (≈ 174 µM) | 3 (≈ 8.16 µM) | 0.03 (≈ 0.0816 µM) | 0.3 (≈ 0.816 µM) | 4 (≈ 10.9 µM) | 1 (≈ 2.72 µM) | Cc1c(N2CC3CCC2CC3)c(N)cc2c(=O)c(C(=O)O)cn(C3CC3)c12 | 2.141 | 16 (≈ 43.5 µM) | 0.246 | –
4 (≈ 10.2 µM) | 0.03 (≈ 0.0764 µM) | 0.06 (≈ 0.153 µM) | 3.14 (≈ 8 µM) | 0.03 (≈ 0.0764 µM) | 0.03 (≈ 0.0764 µM) | 0.03 (≈ 0.0764 µM) | 4 (≈ 10.2 µM) | 0.25 (≈ 0.637 µM) | 0.03 (≈ 0.0764 µM) | 0.03 (≈ 0.0764 µM) | 0.25 (≈ 0.637 µM) | 2 (≈ 5.1 µM) | Cc1c(N2CCc3ccccc3C2)c(F)cc2c(=O)c(C(=O)O)cn(C3CC3)c12 | 0.451 | 4 (≈ 10.2 µM) | 0.046 | –
0.25 (≈ 0.73 µM) | 2 (≈ 5.84 µM) | 0.25 (≈ 0.73 µM) | – | 4 (≈ 11.7 µM) | 2 (≈ 5.84 µM) | 0.03 (≈ 0.0876 µM) | 64 (≈ 187 µM) | 0.25 (≈ 0.73 µM) | 2 (≈ 5.84 µM) | 0.03 (≈ 0.0876 µM) | 32 (≈ 93.5 µM) | 8 (≈ 23.4 µM) | CN1CCN(c2cc3c(cc2N)c(=O)c(C(=O)O)cn3C2CC2)CC1 | 0.642 | 4 (≈ 11.7 µM) | 4 | –
2 (≈ 5.41 µM) | 0.03 (≈ 0.0812 µM) | 0.125 (≈ 0.338 µM) | – | 0.06 (≈ 0.162 µM) | 0.06 (≈ 0.162 µM) | 0.06 (≈ 0.162 µM) | 16 (≈ 43.3 µM) | 2 (≈ 5.41 µM) | 0.03 (≈ 0.0812 µM) | 0.03 (≈ 0.0812 µM) | 1 (≈ 2.71 µM) | 0.5 (≈ 1.35 µM) | Cc1c(N2CC(C)CC(C)C2)c(N)cc2c(=O)c(C(=O)O)cn(C3CC3)c12 (stereo not drawn) | 0.641 | 4 (≈ 10.8 µM) | 0.079 | –
16 (≈ 51.1 µM) | 8 (≈ 25.5 µM) | 16 (≈ 51.1 µM) | – | 16 (≈ 51.1 µM) | 16 (≈ 51.1 µM) | 0.25 (≈ 0.798 µM) | > 128 | 16 (≈ 51.1 µM) | 8 (≈ 25.5 µM) | 0.25 (≈ 0.798 µM) | > 128 | 64 (≈ 204 µM) | Cc1c(N2CCC2)c(N)cc2c(=O)c(C(=O)O)cn(C3CC3)c12 | 11.313 | > 128 | 18.379 | –
0.125 (≈ 0.351 µM) | 0.5 (≈ 1.4 µM) | 0.03 (≈ 0.0842 µM) | 3.78 (≈ 10.6 µM) | 1 (≈ 2.81 µM) | 1 (≈ 2.81 µM) | 0.03 (≈ 0.0842 µM) | 4 (≈ 11.2 µM) | 0.06 (≈ 0.168 µM) | 0.5 (≈ 1.4 µM) | 0.03 (≈ 0.0842 µM) | 4 (≈ 11.2 µM) | 2 (≈ 5.61 µM) | Cc1c(N2CCN(C)CC2)c(N)cc2c(=O)c(C(=O)O)cn(C3CC3)c12 | 0.205 | 2 (≈ 5.61 µM) | 1 | –

Structure (SMILES) | MIC (Enterobacter cloacae) [µg/mL] | MIC (Staphylococcus aureus [2]) [µg/mL] | MIC (Escherichia coli [3]) [µg/mL] | IC50 (Escherichia coli [4]) [µg/mL] | MIC [5] [µg/mL] | MIC [7] [µg/mL] | MIC (Klebsiella pneumoniae) [µg/mL] | MIC (Proteus vulgaris) [µg/mL] | MIC (Shigella) [µg/mL] | MIC (Staphylococcus aureus [10]) [µg/mL] | MIC (Escherichia coli [11]) [µg/mL] | MIC (Enterococcus faecalis [12]) [µg/mL] | MIC (Providencia stuartii) [µg/mL] | Geometric mean [6] | MIC (Pseudomonas aeruginosa) [µg/mL] | Geometric mean (Bacteria) | also measured
Cc1c(N2CCC(C)CC2)c(N)cc2c(=O)c(C(=O)O)cn(C3CC3)c12 | 0.5 (≈ 1.41 µM) | 0.06 (≈ 0.169 µM) | 0.03 (≈ 0.0844 µM) | 5.86 (≈ 16.5 µM) | 0.125 (≈ 0.352 µM) | 0.125 (≈ 0.352 µM) | 0.03 (≈ 0.0844 µM) | 8 (≈ 22.5 µM) | 0.5 (≈ 1.41 µM) | 0.06 (≈ 0.169 µM) | 0.03 (≈ 0.0844 µM) | 0.5 (≈ 1.41 µM) | 0.5 (≈ 1.41 µM) | 0.268 | 1 (≈ 2.81 µM) | 0.122 | MIC (Staphylococcus aureus [1]): 1 µg/mL (≈ 2.81 µM); MIC (Enterococcus faecalis [8]): 0.13 µg/mL (≈ 0.366 µM); MIC (Streptococcus pneumoniae): 1 µg/mL (≈ 2.81 µM); MIC (Staphylococcus aureus [9]): 0.016 µg/mL (≈ 0.045 µM); MIC (Enterococcus faecium): 0.13 µg/mL (≈ 0.366 µM)

Source: ChEMBL document CHEMBL1129660, “Studies on 6-aminoquinolones: synthesis and antibacterial evaluation of 6-amino-8-methylquinolones” (J Med Chem, 1996)
